ChEMBL document CHEMBL3792331, “Identification and synthesis of potent and selective pyridyl-isoxazole based agonists of sphingosine-1-phosphate 1 (S1P1)” (Bioorg Med Chem Lett, 2016)

Tests used:
[1] = Selectivity index, ratio of EC50 for agonist activity at human S1P3 receptor expressed in EDG3-Ga15-bla HEK293T cell membranes to EC50 for agonist activity at human S1P1 receptor expressed in CHO cell membranes; format: cell-based
In short: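 S1P3/S1P1 ratio of GTPγ[35S] EC50s. Membranes from EDG3-Ga15-bla HEK293T (S1P3) or S1P1/CHO cells, […], 0.2 nM final [35S]GTP. HEPES pH 7.5 buffer with MgCl2, NaCl, EGTA, DTT, GDP, BSA and saponin. 45 min at room temperature, filtration read-out. Each EC50 taken at 50% of the compound's own Ymax.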

[2] = test system: Rattus norvegicus; experiment: Reduction in circulating lymphocytes in Lewis rat at 1 mg/kg, po after 4 hrs; format: functional
In short: (§1)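 Healthy Lewis rats dosed orally with test article as solution or suspension in vehicle, or vehicle alone. Blood drawn at 4 h and 24 h. Circulating lymphocyte percentage measured by hematology analyzer, expressed as reduction versus the vehicle group. Group average, n = 3–4.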

[3] = test system: Plasma; experiment: Ratio of plasma concentration Lewis rat at 1 mg/kg, po after 4 hrs to plasma concentration Lewis rat at 1 mg/kg, po after 24 hrs; format: ADME, organism-based; conditions: in vivo
In short: (§2)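 Lewis rats given 1.0 mg/kg orally as solution or suspension in vehicle. Plasma drug concentration measured in blood drawn at 4 h and 24 h; 4 h/24 h ratio taken from these values.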

[4] = target: Sphingosine 1-phosphate receptor 3 (Homo sapiens, UniProt Q99500); experiment: Agonist activity at human S1P3 receptor expressed in EDG3-Ga15-bla HEK293T cell membranes assessed as stimulation of [35S]GTPgamma binding incubated for 45 mins by liquid scintillation counting method; design: species or system HEK-293T
Sphingosine 1-phosphate receptor 3, sequence (Q99500 whole entry): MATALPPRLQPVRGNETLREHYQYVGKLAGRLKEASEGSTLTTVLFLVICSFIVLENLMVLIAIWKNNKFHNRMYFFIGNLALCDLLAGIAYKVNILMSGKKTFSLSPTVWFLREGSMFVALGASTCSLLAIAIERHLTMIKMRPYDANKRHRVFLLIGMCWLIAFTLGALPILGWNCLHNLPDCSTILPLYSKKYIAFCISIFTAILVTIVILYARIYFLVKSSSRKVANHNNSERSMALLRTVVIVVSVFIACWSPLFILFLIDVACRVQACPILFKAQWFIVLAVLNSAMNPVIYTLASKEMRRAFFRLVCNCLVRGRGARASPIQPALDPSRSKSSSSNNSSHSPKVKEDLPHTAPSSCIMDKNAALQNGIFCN
In short: (§3)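 Membranes from S1P1/CHO cells (S1P1) or EDG3-Ga15-bla HEK293T cells (S1P3), final protein […], with 3-fold compound dilutions. Buffer: 20 mM HEPES pH 7.5, 10 mM MgCl2, 150 mM NaCl, 1 mM EGTA, 1 mM DTT, GDP, 0.1% fatty acid free BSA, saponin. [35S]GTP 0.2 nM final. Room temperature, 45 min. Filtered, washed with water, dried 60 °C. EC50 taken at 50% of each compound's Ymax.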

[5] = Plasma concentration Lewis rat at 1 mg/kg, po after 4 hrs; format: ADME, organism-based; in short: as §2
[6] = test system: Rattus norvegicus; experiment: Reduction in circulating lymphocytes in Lewis rat at 1 mg/kg, po after 24 hrs; format: functional; in short: as §1
[7] = Plasma concentration Lewis rat at 1 mg/kg, po after 24 hrs; format: ADME, organism-based; in short: as §2
[8] = target: Sphingosine 1-phosphate receptor 1 (Homo sapiens, UniProt P21453); experiment: Agonist activity at human S1P1 receptor expressed in CHO cell membranes assessed as stimulation of [35S]GTPgamma binding incubated for 45 mins by liquid scintillation counting method; in short: as §3
Sphingosine 1-phosphate receptor 1, sequence (P21453 whole entry): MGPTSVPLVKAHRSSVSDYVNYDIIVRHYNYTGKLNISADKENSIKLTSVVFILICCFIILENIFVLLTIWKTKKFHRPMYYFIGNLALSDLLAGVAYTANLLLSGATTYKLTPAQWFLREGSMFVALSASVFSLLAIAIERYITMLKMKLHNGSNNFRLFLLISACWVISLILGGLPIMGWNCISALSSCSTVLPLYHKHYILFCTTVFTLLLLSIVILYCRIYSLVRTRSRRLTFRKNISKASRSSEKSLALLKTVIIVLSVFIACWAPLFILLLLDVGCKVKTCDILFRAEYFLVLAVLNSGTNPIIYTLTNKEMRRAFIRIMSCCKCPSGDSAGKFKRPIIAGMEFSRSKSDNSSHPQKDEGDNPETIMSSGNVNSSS

Compound	Ratio EC50 [1]	inhibition in vivo at 1 mg/kg [2] [%]	Ratio [3]	EC50 [4] [nM]	concentration at 4 h [5] [nM]	inhibition in vivo at 1 mg/kg [6] [%]	concentration at 24 h [7] [nM]	EC50 [8] [nM]
CC(C)c1c(-c2nc(-c3ccc(CN4CC(C(=O)O)C4)cc3)no2)noc1-c1ccccn1	8200	84	22	8200	686	64	31	
CCCc1c(-c2nc(-c3ccc(CN4CC(C(=O)O)C4)cc3)no2)noc1-c1ccccn1	2500	81	30		292	53	9.9	
CCCc1c(-c2ccccn2)noc1-c1nc(-c2ccc(CN3CC(C(=O)O)C3)cc2)no1	3000	82	12	630	318	85	26	0.21
